Test results published in ChEMBL document CHEMBL4043182, “On the synthesis of quinone-based BODIPY hybrids: New insights on antitumor activity and mechanism of action in cancer cells” (Bioorg Med Chem Lett, 2017).
Values belong to the compound of their own block, whether it stands above or below them.

Tests used:
L929 [1] = assay: Antiproliferative activity against mouse L929 cells after 72 hrs by MTT assay; assay type: cell-based; settings: L929, 72 h
Procedure, shortened: (§1)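 MTT reduction: cancer lines plated at 0.7×10^5 to 0.3×10^6 cells/well, V79 and L929 fibroblasts at 0.5×10^5 cells/well. Compounds in DMSO (0.1%) were given for 24 h at 0.04–40.92 µM or 72 h at 0.04–8.19 µM. Fresh medium with 0.5 mg/mL MTT was added for 3 h, then formazan was dissolved in DMSO and read at 595 nm as % of control. IC50 came from nonlinear regression with 95% CI. Doxorubicin (0.001–1.06 µM) was the positive control. Triplicate, ≥3 repeats.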

PC-3 [2] = assay: Antiproliferative activity against human PC3 cells after 72 hrs by MTT assay; assay type: functional, cell-based; settings: PC-3, 72 h; procedure, shortened: as §1
MDA-MB-435 = assay: Antiproliferative activity against human MDA-MB-435 cells after 72 hrs by MTT assay; assay type: functional, cell-based; settings: MDA-MB-435, 72 h; procedure, shortened: as §1
V79 [3] = assay: Antiproliferative activity against chinese hamster V79 cells after 72 hrs by MTT assay; assay type: cell-based; settings: Cricetulus griseus, V79, 72 h; procedure, shortened: as §1
SW-620 = assay: Antiproliferative activity against human SW620 cells after 72 hrs by MTT assay; assay type: functional, cell-based; settings: SW-620, 72 h; procedure, shortened: as §1
SF-295 [4] = assay: Antiproliferative activity against human SF295 cells after 72 hrs by MTT assay; assay type: functional, cell-based; settings: SF-295, 72 h; procedure, shortened: as §1
HL-60 [5] = assay: Induction of oxidative stress in human HL60 cells assessed as total intracellular thiol levels at 5 uM treated 24 hrs post NAC addition measured after 24 hrs by spectrophotometric analysis (reference value: 3.61 +/- 0.22 microg/mg); assay type: functional
Procedure, shortened: (§2)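 Cells were pretreated 24 h with 5 mM NAC, then exposed 24 h to test compound at 5 µM. Controls received 0.1% DMSO. Extracts were prepared by sonication and HClO4 precipitation, then neutralized with KOH. Total glutathione was read by DTNB/glutathione reductase/NADPH rate at 412 nm. GSSG was measured after 4-vinylpyridine (0.1%, 1 h, RT) and GSH derived by difference. Values are normalized to protein, triplicates, three independent runs.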

Jurkat [6] = assay: Induction of oxidative stress in human Jurkat cells assessed as GSH to GSSG ratio at 5 uM after 24 hrs by spectrophotometric analysis (reference value: 3.81 +/- 0.22 microg/mg); assay type: functional
Jurkat [7] = assay: Induction of oxidative stress in human Jurkat cells assessed as total GSH levels at 5 uM treated 24 hrs post NAC addition measured after 24 hrs by spectrophotometric analysis (reference value: 3.02 +/- 0.21 microg/mg); assay type: functional; procedure, shortened: as §2
V79 [8] = assay: Antiproliferative activity against chinese hamster V79 cells at 0.04 to 40.92 uM after 24 to 72 hrs by MTT assay; assay type: cell-based, Cricetulus griseus; settings: v79, 40.92 µM; procedure, shortened: as §1
Jurkat [9] = assay: Antiproliferative activity against human Jurkat cells after 24 to 72 hrs by MTT assay; assay type: functional, cell-based; procedure, shortened: as §1
HL-60 [10] = assay: Induction of oxidative stress in human HL60 cells assessed as GSH to GSSG ratio at 5 uM treated 24 hrs post NAC addition measured after 24 hrs by spectrophotometric analysis (reference value: 4.53 +/- 0.55 microg/mg); assay type: functional; procedure, shortened: as §2
HCT-116 [11] = assay: Antiproliferative activity against human HCT116 cells after 72 hrs by MTT assay; assay type: functional, cell-based; settings: HCT-116, 72 h; procedure, shortened: as §1
[12] = Selectivity index, ratio of IC50 for mouse L929 cells to IC50 for human HL60 cells; assay type: functional
Procedure, shortened: (§3)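 Selectivity index is the ratio of the IC50 in a non-cancer murine line (V79 or L929) to the IC50 in the cancer line. […] MTT was 0.5 mg/mL for 3 h, formazan dissolved in DMSO and read at 595 nm as % of control. IC50s were derived by nonlinear regression; triplicate, at least three repeats.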

[13] = Selectivity index, ratio of IC50 for chinese hamster V79 cells to IC50 for human Jurkat cells; assay type: functional; procedure, shortened: as §3
HL-60 [14] = assay: Induction of oxidative stress in human HL60 cells assessed as total GSSG levels at 5 uM treated 24 hrs post NAC addition measured after 24 hrs by spectrophotometric analysis (reference value: 0.66 +/- 0.17 microg/mg); assay type: functional; procedure, shortened: as §2
HL-60 [15] = assay: Induction of oxidative stress in human HL60 cells assessed as GSH to GSSG ratio at 5 uM after 24 hrs by spectrophotometric analysis (reference value: 4.53 +/- 0.55 microg/mg); assay type: functional
HL-60 [16] = assay: Induction of oxidative stress in human HL60 cells assessed as total GSH levels at 5 uM treated 24 hrs post NAC addition measured after 24 hrs by spectrophotometric analysis (reference value: 3.01 +/- 0.11 microg/mg); assay type: functional; procedure, shortened: as §2
HL-60 [17] = assay: Induction of oxidative stress in human HL60 cells assessed as total GSSG levels at 5 uM after 24 hrs by spectrophotometric analysis (reference value: 0.66 +/- 0.17 microg/mg); assay type: functional
Jurkat [18] = assay: Induction of oxidative stress in human Jurkat cells assessed as total GSH levels at 5 uM after 24 hrs by spectrophotometric analysis (reference value: 3.02 +/- 0.21 microg/mg); assay type: functional
L929 [19] = assay: Antiproliferative activity against mouse L929 cells at 0.04 to 40.92 uM after 24 to 72 hrs by MTT assay; assay type: cell-based; settings: l929, 40.92 µM; procedure, shortened: as §1
Jurkat [20] = assay: Induction of oxidative stress in human Jurkat cells assessed as total intracellular thiol levels at 5 uM treated 24 hrs post NAC addition measured after 24 hrs by spectrophotometric analysis (reference value: 3.87 +/- 0.55 microg/mg); assay type: functional; procedure, shortened: as §2
Jurkat [21] = assay: Induction of oxidative stress in human Jurkat cells assessed as total GSSG levels at 5 uM treated 24 hrs post NAC addition measured after 24 hrs by spectrophotometric analysis (reference value: 0.78 +/- 0.33 microg/mg); assay type: functional; procedure, shortened: as §2
HL-60 [22] = assay: Antiproliferative activity against human HL60 cells after 24 to 72 hrs by MTT assay; assay type: functional, cell-based; procedure, shortened: as §1
[23] = Selectivity index, ratio of IC50 for mouse L929 cells to IC50 for human Jurkat cells; assay type: functional; procedure, shortened: as §3
HL-60 [24] = assay: Induction of oxidative stress in human HL60 cells assessed as total GSH levels at 5 uM after 24 hrs by spectrophotometric analysis (reference value: 3.01 +/- 0.11 microg/mg); assay type: functional
HL-60 [25] = assay: Induction of oxidative stress in human HL60 cells assessed as total intracellular thiol levels at 5 uM after 24 hrs by spectrophotometric analysis (reference value: 3.61 +/- 0.22 microg/mg); assay type: functional
[26] = Drug uptake in lysosomes of human PC3 cells at 5 uM after 10 mins by LysoTracker Red dye-based confocal microscopic analysis; assay type: ADME, cell-based; settings: pc-3, 10 min
Procedure, shortened: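 PC3 cells were grown in DMEM with 10% FBS, antibiotics and 2 mM L-glutamine at 37 °C, 5% CO2. Cells were incubated with compound (5 µM) plus LysoTracker Red or MitoTracker Red for 10 min at 37 °C. Live cells were imaged in phenol red-free DMEM by confocal microscopy with a 40X oil objective, exciting at 488 nm (compound) and 543 nm (tracker dyes).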

Jurkat [27] = assay: Induction of oxidative stress in human Jurkat cells assessed as total GSSG levels at 5 uM after 24 hrs by spectrophotometric analysis (reference value: 0.78 +/- 0.33 microg/mg); assay type: functional
[28] = Selectivity index, ratio of IC50 for chinese hamster V79 cells to IC50 for human HL60 cells; assay type: functional; procedure, shortened: as §3
Jurkat [29] = assay: Induction of oxidative stress in human Jurkat cells assessed as GSH to GSSG ratio at 5 uM treated 24 hrs post NAC addition measured after 24 hrs by spectrophotometric analysis (reference value: 3.81 +/- 0.22 microg/mg); assay type: functional; procedure, shortened: as §2
Jurkat [30] = assay: Induction of oxidative stress in human Jurkat cells assessed as total intracellular thiol levels at 5 uM after 24 hrs by spectrophotometric analysis (reference value: 3.87 +/- 0.55 microg/mg); assay type: functional
PC-3 [31] = assay: Cytotoxicity against human PC3 cells after 24 hrs in presence of GSH-OEt by MTT assay; assay type: functional, cell-based; settings: PC-3, 24 h
Procedure, shortened: (§4)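 24 h MTT exposure (0.04–40.92 µM in 0.1% DMSO), with or without co-treatment with GSH ethyl ester (15 mM) to gauge the ROS contribution. MTT was 0.5 mg/mL for 3 h, with formazan dissolved in DMSO and absorbance at 595 nm expressed as % of control. Triplicate, repeated at least three times.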

PC-3 [32] = assay: Cytotoxicity against human PC3 cells after 24 hrs in absence of GSH-OEt by MTT assay; assay type: functional, cell-based; settings: PC-3, 24 h; procedure, shortened: as §4
L929 [33] = assay: Cytotoxicity against mouse L929 cells after 24 hrs in presence of GSH-OEt by MTT assay; assay type: cell-based; settings: L929, 24 h; procedure, shortened: as §4
SF-295 [34] = assay: Cytotoxicity against human SF295 cells after 24 hrs in absence of GSH-OEt by MTT assay; assay type: functional, cell-based; settings: SF-295, 24 h; procedure, shortened: as §4
HCT-116 [35] = assay: Cytotoxicity against human HCT116 cells after 24 hrs in presence of GSH-OEt by MTT assay; assay type: functional, cell-based; settings: HCT-116, 24 h; procedure, shortened: as §4
L929 [36] = assay: Cytotoxicity against mouse L929 cells after 24 hrs in absence of GSH-OEt by MTT assay; assay type: cell-based; settings: L929, 24 h; procedure, shortened: as §4
HCT-116 [37] = assay: Cytotoxicity against human HCT116 cells after 24 hrs in absence of GSH-OEt by MTT assay; assay type: functional, cell-based; settings: HCT-116, 24 h; procedure, shortened: as §4
SF-295 [38] = assay: Cytotoxicity against human SF295 cells after 24 hrs in presence of GSH-OEt by MTT assay; assay type: functional, cell-based; settings: SF-295, 24 h; procedure, shortened: as §4

IC50 (PC-3 [2]): 0.05 µM | IC50 (MDA-MB-435): 0.94 µM | IC50 (SW-620): 0.29 µM
SMILES: COc1cccc2c1C(=O)c1c(O)c3c(c(O)c1C2=O)C[C@@](O)(C(=O)CO)C[C@@H]3O[C@H]1C[C@H](N)[C@H](O)[C@H](C)O1 [DOXORUBICIN]
IC50 (L929 [1]): 0.22 µM | IC50 (V79 [3]): 0.25 µM | IC50 (SF-295 [4]): 0.45 µM

IC50 (Jurkat [9]): 0.94 µM | IC50 (HCT-116 [11]): 2.85 µM | IC50 (PC-3 [2]): 2.39 µM | IC50 (MDA-MB-435): > 7.72 µM | IC50 (SW-620): > 7.72 µM | IC50 (HL-60 [22]): 0.92 µM | Drug uptake [26]: Metabolite_Detected
SMILES: CC1=CC(C)=[N+]2C1=C(c1ccc(OCc3cn(C4C5=C(OC4(C)C)c4ccccc4C(=O)C5=O)nn3)cc1)c1c(C)cc(C)n1[B-]2(F)F (stereo not drawn)
Activity (HL-60 [5]): 2.83 µg/mg | Activity (Jurkat [6]): 0.21 µg/mg | Activity (Jurkat [7]): 1.58 µg/mg | Activity (V79 [8]): Non-Toxic | Activity (HL-60 [10]): 0.76 µg/mg | IC50 (L929 [1]): > 7.72 µM | Ratio IC50 [12]: >8.5 | Ratio IC50 [13]: >8.5 | Activity (HL-60 [14]): 1.47 µg/mg | Activity (HL-60 [15]): 0.31 µg/mg | IC50 (V79 [3]): > 7.72 µM | Activity (HL-60 [16]): 1.19 µg/mg | Activity (HL-60 [17]): 2.18 µg/mg | Activity (Jurkat [18]): 0.6 µg/mg | Activity (L929 [19]): Non-Toxic | Activity (Jurkat [20]): 3.11 µg/mg | Activity (Jurkat [21]): 1.44 µg/mg | IC50 (SF-295 [4]): > 7.72 µM | Ratio IC50 [23]: >8.5 | Activity (HL-60 [24]): 0.72 µg/mg | Activity (HL-60 [25]): 3.01 µg/mg | Activity (Jurkat [27]): 2.57 µg/mg | Ratio IC50 [28]: >8.5 | Activity (Jurkat [29]): 1.08 µg/mg | Activity (Jurkat [30]): 3.28 µg/mg

IC50 (HCT-116 [11]): > 8.1 µM | IC50 (PC-3 [2]): > 8.1 µM | IC50 (MDA-MB-435): > 8.1 µM | IC50 (SW-620): > 8.1 µM
SMILES: CC1(C)OC2=C(C(=O)c3ccccc3C2=O)C1n1cc(CNC2=[N+]3C(=C(c4ccccc4)c4ccc(Cl)n4[B-]3(F)F)C=C2)nn1 (stereo not drawn)
IC50 (PC-3 [31]): > 40 µM | IC50 (PC-3 [32]): > 40 µM | IC50 (L929 [33]): > 40 µM | IC50 (SF-295 [34]): > 40 µM | IC50 (L929 [1]): > 8.1 µM | IC50 (HCT-116 [35]): > 40 µM | IC50 (V79 [3]): > 8.1 µM | IC50 (L929 [36]): > 40 µM | IC50 (SF-295 [4]): > 8.1 µM | IC50 (HCT-116 [37]): > 40 µM | IC50 (SF-295 [38]): > 40 µM
